Source: PubChem
T cruzi repl: inhibitors of intracellular T. cruzi growth, primary screen, luminescence, NIH3T3 host cells. 300,000 compounds, 1.4% hits. T. cruzi beta-gal in NIH3T3, 90 h. inhibition, % (test concentration not listed). AID 1885, 2009;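 active means mean inhibition across valid replicates above about 55%, limit read from the data; inconclusive means mean below that limit but half or more replicates reach it; inactive means mean below it, under half of replicates reach it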;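 further: signal also drops with host cell toxicity which is not excluded here; 0% = plate median of DMSO wells and 100% = zero luminescence signal; higher percent means less beta-gal luminescence so fewer parasites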
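System: Mouse NIH/3T3 fibroblasts infected with β-gal-expressing T. cruzi Tulahuen C4 | Quantity: NIH/3T3 cells, 5,000 per well | Reagent: 5000 reporter trypomastigotes per well | Dosing: Compound pinned at 50 nL/well, DMSO | Schedule: 3 h host attachment, then at least 90 h co-culture | Detection: GalScreen luminescence, 60 min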
Beta cell apopt: inhibitors of cytokine-induced beta cell apoptosis, primary screen, luminescence | protection from apoptosis, % (concentration not given with the values) | 300,000 compounds, 0.8% hits | INS-1E cytokine-induced death, ATP luminescence, 48 h; percent of positive-control rescue, neutral wells zero | AID 435005, 2010;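 active means Every replicate reaches about 75%, or at least half do and their mean reaches it too, limit read from the data; inconclusive means At least half of replicates reach the limit but their mean does not; inactive means Under half of replicates reach the limit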;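 further: 0% = cytokine-treated negative control wells and 100% = positive control rescue; higher means more ATP so stronger rescue from cytokine killing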
Mdm2-MdmX inh: inhibitors of human Mdm2-MdmX association, primary screen, cell-based, luminescence, split luciferase, SaOS-2, uHTS; SaOS-2 split-luciferase Mdm2/MdmX complementation; inhibition, % at 8 µM; 330,000 compounds, 3% hits; AID 485346, 2010;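 active means inhibition of at least 50% at 8 µM in the primary screen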
Calb FLC: C. albicans growth inhibition with fluconazole, primary screen, CaCi-2 strain, Alamar Blue fluorescence; 300,000 compounds, 0.57% hits; growth inhibition, % (no concentration beside the values); AID 1979, 2009; C. albicans CaCi-2 + fluconazole, 48 h;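 active means growth inhibition above about 58% in most replicates, limit read from the data, passing the limit was not always enough; inconclusive means exactly half the replicates above a set limit; inactive means most replicates below a set limit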;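 further: all wells also contain fluconazole at 8 µg/ml as a sub-toxic cotreatment; 0% = median of DMSO wells and 100% = median of geldanamycin control wells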
CSC inhib: cancer stem cell viability inhibitors, primary screen, luminescence; cancer stem cell-like cells viability; inhibition, % at 7.5 µM; 300,000 compounds, 1.1% hits; AID 2717, 2010; in the data active means inhibition above about 75%; inconclusive means no clear call, values can overlap the other calls; tested in HMLE shEcad cells
SKKanGAS inh: S. pyogenes SKKanGAS growth inhibitors in kanamycin, primary screen, streptokinase expression inhibitor project, SKKanGAS strain, BacTiter-Glo luminescence. 6 h. inhibition, % at 7.5 µM. 300,000 compounds, 1.3% hits. AID 1662, 2009;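 active means mean replicate score, as percent of positive control median, at least 50; inconclusive means mean below 50 but one replicate at or above 50; inactive means mean and every replicate below 50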;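 further: strain carries kanamycin resistance gene driven by streptokinase promoter and grows in 40 µg/ml kanamycin; loss of luminescence reflects streptokinase promoter inhibition or plain growth inhibition; 0% = median of DMSO wells and 100% = positive control at its reference dose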
Mdm2-MdmX conf: Mdm2-MdmX complex disruptors, retested hits, confirmation, luminescence, single concentration | shares compounds with Mdm2-MdmX inh | Mdm2-MdmX binding, luminescent assay | inhibition, % at 8 µM | 10,000 compounds, 55% hits | AID 489028, 2010; in the data active means inhibition above about 40%
FLuc counter: full-length luciferase signal inhibition, confirmation, counter-screen for Mdm2/MdmX interaction inhibitor project, cell-based, single concentration, SaOS-2; shares compounds with Mdm2-MdmX inh; SaOS-2 full-length luciferase counterscreen, luminescence; inhibition, % at 8 µM; 6,200 compounds, 77% hits; AID 504607, 2011;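 active means mean inhibition at 8 µM reaching about 37%, which flags the compound as non-specific, limit read from the data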;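 further: p53-null SaOS-2 cells with luciferase driven by a doxycycline-inducible promoter; compound on cells about two nights before reading with doxycycline added after day one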
* = called active by the depositor; ? = inconclusive; · = not tested or not shown. Hits are enriched below; roughly 5.7% of the tested compounds scored in any of these assays.

SMILES | T cruzi repl | Beta cell apopt | Mdm2-MdmX inh | Calb FLC | CSC inhib | SKKanGAS inh | Mdm2-MdmX conf | others
CCCOc1nc(SCCC)nc2c1cnn2-c1ccccc1 | 0 | 0 | 5 | 3 | 24 | 14 | ·
CCCCC(CCCC)=N/N=C/c1c(O)n(CC)c2cc(C3=NNC(=O)CC3)ccc12 | 21 | 19 | 58* | -1 | -17 | 8 | 9
CCCCN(C(=N)N1CCCCC1)c1nc(C)c([N+](=O)[O-])c(=O)[nH]1 | -34 | 1 | -37 | -5 | -20 | -3 | ·
Cn1c(=O)c2c(nc(NCc3ccco3)n2C/C=C/c2ccccc2)n(C)c1=O | 1 | 52 | 51* | 9 | 16 | -2 | 22
CC(=O)C(C(C)=O)c1c(Cl)c(O)c(O)c2c(C(=O)c3ccccc3)coc12 | -11 | 128* | 60* | ? | 71 | -2 | 34
COc1ccc(C(=O)CC(=O)C(=O)Nc2ccc(Cl)cc2)cc1 | 2 | 5 | · | -16 | 6 | -3 | ·
O=C(NCC1CCCO1)c1c(O)c2cccc3c2n(c1=O)CCC3 (stereo not drawn) | 1 | 2 | 84* | -2 | 20 | 1 | 58* | FLuc counter=46*
O=C(NCC1CC1)[C@]1(C(F)(F)F)C[C@H](CCC2CCCCC2)CCCO1 | -10 | -2 | 18 | 2 | -5 | 4 | ·
COc1ccc(C(=O)C/C(=C\C(=O)c2ccc(C)cc2)c2ccccc2)cc1 | 64* | ? | 86* | -3 | · | 0 | 84* | FLuc counter=24
c1ccc(Cn2c(CNc3nc4ccccc4n3CCN3CCCCC3)nc3ccccc32)cc1 | 0 | 0 | 57* | 2 | 17 | 5 | 15
COc1cccc(C2CC(=O)Nc3cc4c(cc32)CCC4)c1 (stereo not drawn) | -26 | 26 | 46 | -22 | 14 | -1 | ·
COc1ccc(NC(=O)C23CC4CC(C2)CC(n2cnc(Br)n2)(C4)C3)c(C)c1 | 0 | -9 | 15 | 22 | · | 0 | ·
CCOc1ccc(CNC(=O)C2Cc3cc(S(=O)(=O)N4CCCC4)ccc3N2C(C)=O)cc1 (stereo not drawn) | 7 | 2 | 11 | -15 | -6 | 25 | ·
CCNC(=O)/C=C1\NC(C)(C)Cc2c1ccc1ccccc21 | 10 | -7 | 13 | 11 | -1 | 0 | ·
O=C(Nc1nc(-c2ccccn2)cs1)c1ccc(F)c(S(=O)(=O)N2CCOCC2)c1 | · | 89* | 76* | · | · | · | 86* | FLuc counter=26
O=C(c1cccs1)N1CCN(c2nc3c(F)cc(F)cc3s2)CC1 | -14 | · | -10 | -3 | -7 | -5 | ·
O=C(CCN1CCC(c2cccs2)=N1)c1cccs1 | 0 | -1 | -10 | -6 | -4 | 16 | ·
COC(=O)C1=C(C)N(Cc2ccccc2)C(=NCc2ccc3c(c2)OCO3)N[C@H]1c1ccccc1 | · | -6 | 56* | · | 5 | · | 8
Cc1ccc(-c2cc(C(=O)N3CCN(c4ccccc4O)CC3)c3ccccc3n2)o1 | 0 | 9 | 5 | 1 | 6 | 23 | ·
Cc1ccc(S(=O)(=O)N2CCOCC2)cc1C(=O)NCC1CCCCC1 | · | -1 | 33 | · | -20 | · | ·
O=S(=O)(c1ccc(NC(=S)N/N=C/c2ccc(Oc3ccccc3)cc2)cc1)N1CCOCC1 | -1 | 5 | 64* | 7 | -2 | -5 | 38 | FLuc counter=85*
COc1ccc(NC(=O)COC(=O)c2cc(C)oc2C)c([N+](=O)[O-])c1 | · | · | 32 | · | · | · | ·
O=C(c1cnc(Cl)c(Cl)c1)N1CCC(Cc2ccccc2)CC1 | -5 | -4 | 5 | -23 | 5 | -8 | ·
Cc1ccc(C(C)C)c(OCc2nn(CC(=O)c3ccc(OC(F)F)cc3)c3[n+]2CCCCC3)c1 | ? | 114* | 95* | 90* | 94* | 71* | 87* | FLuc counter=23
CCCc1cc(-c2ccc(O)c(OCC)c2)c(C#N)c(N)n1 | 9 | 8 | 8 | 5 | -6 | 4 | ·
SMILES | T cruzi repl | Beta cell apopt | Mdm2-MdmX inh | Calb FLC | CSC inhib | SKKanGAS inh | Mdm2-MdmX conf | others
COc1ccc(CCn2c(SCC(=O)Nc3cc(C)on3)nc3ccsc3c2=O)cc1OC | · | · | 15 | · | -10 | · | ·
COc1ccc(C(=O)NNC(=O)c2ccc3ccccc3n2)cc1 | · | 59 | 63* | · | 49 | · | 53* | FLuc counter=53*
O=C(CSc1nc2c(sc3ccccc32)c(=O)n1CCc1ccccc1)NCc1ccco1 | 15 | · | 18 | -4 | -1 | 9 | ·
COc1ccc(CNCCC(c2ccccc2)c2ccc3c(c2)OCO3)cc1 (stereo not drawn) | 59* | 85* | 67* | 22 | 23 | -5 | 31
O=C(N/N=C/c1ccccn1)c1ccncc1 | -9 | -10 | 3 | 18 | 3 | 3 | ·
Oc1ccc(C[C@H]2CNCCN2CCc2cc(C(F)(F)F)cc(C(F)(F)F)c2)cc1 | 7 | -19 | 58* | -3 | 53 | 13 | 12
COc1ccc(/C=C/C(=O)c2cc(F)ccc2OC(=O)c2ccccc2)cc1OC | 16 | 3 | 68* | 8 | 47 | 1 | 58* | FLuc counter=98*
N=c1c2c(ncn1Cc1ccco1)Oc1ccc3ccccc3c1C2c1ccccc1 (stereo not drawn) | 45 | · | 86* | -5 | 102* | 23 | 56* | FLuc counter=49*
CC1CCCC(NC(=O)/C=C/c2c(F)cccc2Cl)C1C (stereo not drawn) | 23 | 7 | -10 | 4 | -3 | 2 | ·
COc1ccc(Oc2c(-c3ccc(O)cc3O)n[nH]c2C)cc1 | -5 | -5 | 5 | 5 | -6 | -9 | ·
CN(C)CCCN(C(=O)c1cc(-c2cccs2)nc2ccccc12)c1nc2c(F)cccc2s1 | 36 | · | 57* | -3 | 29 | 18 | 31
CCCn1c2ccccc2c2cnn(CC(=O)N3CCOCC3)c(=O)c21 | -21 | 0 | 15 | 1 | -2 | 14 | ·
CC(=O)c1ccc(N2C(=O)CC(N3CCN(S(=O)(=O)c4ccc(C)c(C)c4)CC3)C2=O)cc1 (stereo not drawn) | · | -3 | 5 | · | -10 | · | ·
COc1ccc2nc(C)cc(N/N=C/c3ccc(F)cc3)c2c1 | 61* | 107* | 100* | -16 | 106* | 19 | 100* | FLuc counter=51*
CCc1ccc(N(CC)C(=O)c2ccc3c(Cl)c4c(nc3c2)CCC4)cc1 | 22 | 9 | 56* | 2 | · | 28 | 32
